Ends that are not written are not given here.
What was measured:
[1] = target: Detergent soluble I-A^u (mouse); assay: dissociation kinetics of fluorescein-labelled peptide
I-A^u [2] = target: T1, I-A^u (Mus musculus, UniProt P06344+P14438); settings: for Copy/cell: peptides eluted from I-A^u, T cell–depleted B10.PL splenocytes, MBP 95 μg/ml, 16 h, 37°C, based on copy number/cell of MBPAc1-18, determined by comparison to angiotensin control; for times more detected than MBP125–135 peptides: eluted from I-A^u, MBP-pulsed splenocytes
T1 sequence (P14438 1-227): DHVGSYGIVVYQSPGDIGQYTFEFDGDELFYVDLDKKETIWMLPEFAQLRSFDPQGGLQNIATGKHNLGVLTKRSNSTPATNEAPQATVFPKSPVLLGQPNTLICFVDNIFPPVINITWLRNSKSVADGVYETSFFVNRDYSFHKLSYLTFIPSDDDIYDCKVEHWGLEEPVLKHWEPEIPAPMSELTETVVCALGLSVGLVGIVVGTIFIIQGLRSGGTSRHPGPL
T1 sequence (P06344 28-263): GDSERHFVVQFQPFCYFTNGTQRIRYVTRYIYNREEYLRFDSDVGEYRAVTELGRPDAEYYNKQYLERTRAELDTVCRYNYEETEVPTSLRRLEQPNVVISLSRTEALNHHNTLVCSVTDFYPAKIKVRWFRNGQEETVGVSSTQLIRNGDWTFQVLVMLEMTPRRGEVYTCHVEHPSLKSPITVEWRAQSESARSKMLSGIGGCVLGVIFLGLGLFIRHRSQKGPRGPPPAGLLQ
Procedure, shortened: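 Spleen cells depleted of T cells (2 × 10^6 cells/ml in RPMI) were incubated 16 h at 37°C with MBP (95 μg/ml). I-Au was captured with anti-I-Au antibody on Protein A beads. Peptides were eluted in 10% acetic acid through a 10 kD filter. About 6 × 10^6 cell equivalents were spiked with 2 fmol angiotensin I and run on C18 gradient LC into FT-ICR MS. Amounts were normalized to the angiotensin standard, and identity was confirmed by CAD MS/MS and coelution with synthetic peptide.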

[3] = by competition for I-A^u binding; cited from earlier work
[4] = system: T cells from MBP-primed mice; settings: synthetic peptides; cited from earlier work
I-A^u [5] = target: T1, I-A^u; settings: cited from earlier work
I-A^u [6] = target: T1, I-A^u; assay: Dissociation of fluorescein-labeled MBP peptides from soluble I-A^u; format: binding; settings: for dissociation kinetics (in words): fluorescein-labeled peptide, soluble I-A^u, 1 h at 37°C, Fig. 2
[7] = system: MBPAc1–11-specific TCR Tg T cells; format: cell-based, mouse; settings: 50 uM peptide; fixed splenocytes; two TCR Tg lines
Procedure, shortened: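 T cells from MBPAc1–11 TCR transgenic mice were purified with anti-Vα2.3 or anti-Vβ8.1/8.2 and sorted free of I-Au+ cells. They were plated at 2 × 10^5/well in complete RPMI with 50 uM peptide or 95 μg/ml MBP. APCs were 10^6 splenocytes per well, either irradiated live or fixed in 0.1% paraformaldehyde for 5 min at room temperature. Cultures ran 48 h, were pulsed with [3H]-thymidine and harvested 18 h later.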

MBP-specific T cells = settings: B10.PL MBP-deficient shiverer (MBP^−/−) mice; cited from earlier work
[8] = biphasic dissociation, 1 h incubation at 37°C, pH 5.3, HPSEC fluorescence
[9] = incubation with I-A^u for 1 h at 37°C

MBPAc1–11 (synthetic, fluorescein-labelled) (peptide)
dissociation half-life (t1/2) [1]: 0.5 h

Ac1-16: N-acetylated NH2-terminal MBP peptide eluted from I-A^u (Ac-MGNHSGKRELSAEKAS; UniProt P04370 1-16, looked up, fragment)
Copy/cell (I-A^u [2]): 18.1 copy/cell

MBPAc1–18 (synthetic, fluorescein-labelled) (peptide)
dissociation half-life, fast phase (t1/2fast) [1]: 3.7 h | dissociation half-life, slow phase (t1/2slow) [1]: 117 h | percent of bound peptide in long-lived complexes [1]: 62% | percent of bound peptide in short-lived complexes [1]: 38% | percent of bound peptide in the long phase [1]: 77%

MBPAc9–20: MBP peptide (rat) of earlier work (ref 17) (Ac-RHGSKYLATAST; UniProt P02688 10-21, looked up, fragment)
inhibition of EAE [3]: inhibited EAE induced by immunization with rat MBPAc1–11

MBP136–146: synthetic peptide; epitope within MBP121–150 (SQKRPSQRSKY; UniProt P04370 136-146, looked up, fragment)
stimulation of T cells from MBP-primed mice [4]: stimulated T cells from MBP-primed mice | affinity for I-A^u (in words) (I-A^u [5]): high affinity for I-A^u

Ac1-19: N-acetylated NH2-terminal MBP peptide eluted from I-A^u
Copy/cell (I-A^u [2]): 6.7 copy/cell

124-137: MBP peptide from the MBP121–150 region eluted from I-A^u (PTAASGGLDVMASQ; UniProt P04370 124-137, looked up, fragment)
Copy/cell (I-A^u [2]): 9.2 copy/cell

rat MBPAc5–20: rat MBP peptide of earlier work (ref 17)
inhibition of EAE [3]: inhibited EAE induced by immunization with rat MBPAc1–11

Ac1-20: N-acetylated NH2-terminal MBP peptide eluted from I-A^u (Ac-MGNHSGKRELSAEKASKDGE; UniProt P04370 1-20, looked up, fragment)
Copy/cell (I-A^u [2]): 24.4 copy/cell

Ac1-22: N-acetylated NH2-terminal MBP peptide eluted from I-A^u (Ac-MGNHSGKRELSAEKASKDGEIH; UniProt P04370 1-22, looked up, fragment)
Copy/cell (I-A^u [2]): 5.7 copy/cell

MBPAc1–18: N-acetylated NH2-terminal MBP peptide containing both the MBPAc1–11 and MBP5–16 registers
t1/2fast (rapid-dissociation phase) (I-A^u [6]; [8]): 3.7 h | t1/2slow (slow phase) (I-A^u [6]; [8]): 117 h | dissociation kinetics (in words) (I-A^u [6]): biphasic kinetics | peptide bound in long-lived complexes (slow phase) (I-A^u [6]; [9]): ~62% | peptide bound in short-lived complexes (faster phase) (I-A^u [6]; [9]): ~38% | peptide bound in the long phase (I-A^u [6]; incubation with I-A^u for 16 h, unpublished data): 77% | times more detected than MBP125–135 peptides (I-A^u [2]): ~20 times | Copy/cell (I-A^u [2]): 622.0 copy/cell | T cell response on fixed APCs (in words) [7]: respond well

123-136: MBP peptide from the MBP121–150 region eluted from I-A^u (DPTAASGGLDVMAS; UniProt P04370 123-136, looked up, fragment)
Copy/cell (I-A^u [2]): 9.2 copy/cell

MBPAc1–11: N-acetylated NH2-terminal MBP epitope, low affinity I-A^u register (Ac-MGNHSGKRELS; UniProt P04370 1-11, looked up, fragment)
dissociation kinetics (in words) (I-A^u [6]): monophasic fast dissociation | binding to I-A^u (in words) (I-A^u [5]): binds I-A^u poorly | T cell response on fixed APCs (in words) [7]: responded well

MBP125–135: synthetic peptide; core epitope within MBP121–150 (TAASGGLDVMA; UniProt P04370 125-135, looked up, fragment)
stimulation of T cells from MBP-primed mice [4]: stimulated T cells from MBP-primed mice | affinity for I-A^u (in words) (I-A^u [5]): high affinity for I-A^u

120-137: MBP peptide from the MBP121–150 region eluted from I-A^u (IQEDPTAASGGLDVMASQ; UniProt P04370 120-137, looked up, fragment)
Copy/cell (I-A^u [2]): 3.4 copy/cell

MBPAc1–17: N-acetylated NH2-terminal MBP peptide eluted from I-A^u
times more detected than MBP125–135 peptides (I-A^u [2]): ~20 times

B1: myelin basic protein (protein, UniProt P04370 1-250, looked up)
Myelin basic protein: MGNHSGKRELSAEKASKDGEIHRGEAGKKRSVGKLSQTASEDSDVFGEADAIQNNGTSAEDTAVTDSKHTADPKNNWQGAHPADPGNRPHLIRLFSRDAPGREDNTFKDRPSESDELQTIQEDPTAASGGLDVMASQKRPSQRSKYLATASTMDHARHGFLPRHRDTGILDSIGRFFSGDRGAPKRGSGKDSHTRTTHYGSLPQKSQHGRTQDENPVVHFFKNIVTPRTPPPSQGKGGRDSRSGSPMARR
T cell response after immunization (MBP-specific T cells): strong T cell responses directed toward MBP121–150

Source: article PMC2193784 (The Journal of Experimental Medicine, 2003)
